Paper PMC3775715 (Chemistry & biology, 2012)

Columns and labels:
A549 cells = assay: Metabolomics of steady-state metabolite levels in A549 cells; assay type: cell-based, human; settings: 24 hr, 0.5 uM for 9
recombinant PKM2 = recombinant PKM2 (Homo sapiens, UniProt P14618); assay: Biochemical activity assay against recombinant PKM2; settings: for reactivation of PKM2 inhibited by phenylalanine: PKM2 preincubated with phenylalanine for 30 min
Procedure, shortened: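 Recombinant PKM2 was preincubated with phenylalanine for 30 min. Test compound or FBP was then added for 30 min, after which pyruvate kinase activity was measured.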

Sequence of recombinant PKM2 (P14618 whole entry): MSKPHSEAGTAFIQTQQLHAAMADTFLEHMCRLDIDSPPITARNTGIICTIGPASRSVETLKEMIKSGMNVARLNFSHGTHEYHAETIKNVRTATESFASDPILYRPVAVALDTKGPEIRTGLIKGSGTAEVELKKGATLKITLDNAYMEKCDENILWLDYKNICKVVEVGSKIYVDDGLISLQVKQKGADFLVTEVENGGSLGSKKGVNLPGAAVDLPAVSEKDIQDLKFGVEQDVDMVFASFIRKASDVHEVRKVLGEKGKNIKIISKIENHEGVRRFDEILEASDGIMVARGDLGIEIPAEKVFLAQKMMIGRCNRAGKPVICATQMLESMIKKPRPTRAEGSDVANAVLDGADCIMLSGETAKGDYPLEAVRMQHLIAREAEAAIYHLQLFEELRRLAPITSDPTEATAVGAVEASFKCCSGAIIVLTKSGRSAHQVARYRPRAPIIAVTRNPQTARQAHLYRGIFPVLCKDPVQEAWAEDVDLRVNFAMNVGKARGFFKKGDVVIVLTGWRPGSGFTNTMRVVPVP

| SMILES | changes in steady-state metabolite levels (A549 cells) | change in potency for PKM2 inhibited with phenylalanine (recombinant PKM2; PKM2 inhibited with phenylalanine) | reactivation of PKM2 inhibited by phenylalanine (recombinant PKM2) |
| --- | --- | --- | --- |
| CCCCS(=N)(=O)CC[C@H](N)C(=O)O (stereo partly shown) [BSO, buthionine sulfoxime] | induced robust changes in steady-state metabolite pools | – | – |
| N[C@@H](CO)C(=O)O [Serine, serine] | – | eight times loss in potency | partially restore the activity of PKM2 |
| O=C(COP(=O)(O)O)[C@@H](O)[C@H](O)[C@H](O)COP(=O)(O)O [FBP, fructose 1,6-bisphosphate] | – | – | partially reactivate PKM2 to the low basal level of activity |
